ChEMBL document CHEMBL4433251, “Discovery of BR102375, a new class of non-TZD PPARγ full agonist for the treatment of type 2 diabetes” (Bioorg Med Chem Lett, 2019)
The source made the active and inactive calls. The calls are words filed in the database; no cut-off is given here.

Tests used:
[1] = target: T1, Peroxisome proliferator-activated receptor gamma (Mus musculus) (UniProt P37238); assay: Agonist activity at GAL4-tagged mouse PPARgamma LBD expressed in monkey CV1 cells assessed as receptor transactivation incubated for 24 hrs by luciferase reporter gene assay relative to telmisartan; assay type: cell-based
T1 sequence (whole entry): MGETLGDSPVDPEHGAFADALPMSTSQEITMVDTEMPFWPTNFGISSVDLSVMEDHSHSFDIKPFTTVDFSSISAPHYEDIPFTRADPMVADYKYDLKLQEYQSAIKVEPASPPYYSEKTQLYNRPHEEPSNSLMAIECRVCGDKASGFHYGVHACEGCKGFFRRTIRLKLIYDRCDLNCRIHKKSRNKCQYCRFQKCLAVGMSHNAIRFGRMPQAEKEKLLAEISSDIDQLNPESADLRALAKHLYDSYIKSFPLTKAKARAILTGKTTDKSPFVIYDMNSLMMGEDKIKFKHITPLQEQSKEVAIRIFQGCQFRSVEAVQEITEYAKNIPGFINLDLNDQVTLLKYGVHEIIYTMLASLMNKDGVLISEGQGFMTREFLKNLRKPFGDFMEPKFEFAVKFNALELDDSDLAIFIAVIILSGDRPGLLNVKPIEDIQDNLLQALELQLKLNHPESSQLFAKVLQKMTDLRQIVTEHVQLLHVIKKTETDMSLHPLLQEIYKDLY

[2] = target: T2, Peroxisome proliferator-activated receptor gamma (Homo sapiens, UniProt P37231); assay: Agonist activity at PPARgamma (unknown origin) assessed as receptor transactivation after 24 hrs by TK-PPRE-Luc expressing cells based luciferase reporter gene assay
T2 sequence (P37231 whole entry): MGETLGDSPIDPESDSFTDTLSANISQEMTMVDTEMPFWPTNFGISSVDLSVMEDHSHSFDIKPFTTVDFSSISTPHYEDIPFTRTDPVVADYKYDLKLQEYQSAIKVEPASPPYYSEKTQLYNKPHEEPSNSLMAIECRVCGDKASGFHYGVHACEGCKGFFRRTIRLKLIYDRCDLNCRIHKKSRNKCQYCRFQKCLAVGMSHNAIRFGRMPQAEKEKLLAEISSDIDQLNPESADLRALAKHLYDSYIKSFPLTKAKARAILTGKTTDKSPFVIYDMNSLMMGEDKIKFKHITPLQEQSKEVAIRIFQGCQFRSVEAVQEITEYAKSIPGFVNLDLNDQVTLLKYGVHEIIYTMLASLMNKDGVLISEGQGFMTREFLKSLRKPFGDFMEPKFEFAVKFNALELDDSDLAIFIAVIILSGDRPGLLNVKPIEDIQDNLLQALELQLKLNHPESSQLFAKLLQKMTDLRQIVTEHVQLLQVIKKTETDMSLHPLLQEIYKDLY
Summary of the method: (§1)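 Luciferase reporter gene assay in cells transfected with PPRE and luciferase genes; luciferase induction measured over a range of concentrations to derive EC50 and Amax; Amax expressed as a percentage relative to pioglitazone.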

[3] = target: T3, Peroxisome proliferator-activated receptor gamma (Homo sapiens) (UniProt P37231); assay: Agonist activity at PPARgamma (unknown origin) assessed as receptor transactivation after 24 hrs by TK-PPRE-Luc expressing cells based luciferase reporter gene assay relative to pioglitazone; summary of the method: as §1
T3 sequence (whole entry): T2 sequence (P37231 whole entry)

[4] = target: hERG (KCNH2) (Homo sapiens, UniProt Q12809); assay: Inhibition of human ERG at 10 uM
Chain of hERG (KCNH2) (Q12809 whole entry): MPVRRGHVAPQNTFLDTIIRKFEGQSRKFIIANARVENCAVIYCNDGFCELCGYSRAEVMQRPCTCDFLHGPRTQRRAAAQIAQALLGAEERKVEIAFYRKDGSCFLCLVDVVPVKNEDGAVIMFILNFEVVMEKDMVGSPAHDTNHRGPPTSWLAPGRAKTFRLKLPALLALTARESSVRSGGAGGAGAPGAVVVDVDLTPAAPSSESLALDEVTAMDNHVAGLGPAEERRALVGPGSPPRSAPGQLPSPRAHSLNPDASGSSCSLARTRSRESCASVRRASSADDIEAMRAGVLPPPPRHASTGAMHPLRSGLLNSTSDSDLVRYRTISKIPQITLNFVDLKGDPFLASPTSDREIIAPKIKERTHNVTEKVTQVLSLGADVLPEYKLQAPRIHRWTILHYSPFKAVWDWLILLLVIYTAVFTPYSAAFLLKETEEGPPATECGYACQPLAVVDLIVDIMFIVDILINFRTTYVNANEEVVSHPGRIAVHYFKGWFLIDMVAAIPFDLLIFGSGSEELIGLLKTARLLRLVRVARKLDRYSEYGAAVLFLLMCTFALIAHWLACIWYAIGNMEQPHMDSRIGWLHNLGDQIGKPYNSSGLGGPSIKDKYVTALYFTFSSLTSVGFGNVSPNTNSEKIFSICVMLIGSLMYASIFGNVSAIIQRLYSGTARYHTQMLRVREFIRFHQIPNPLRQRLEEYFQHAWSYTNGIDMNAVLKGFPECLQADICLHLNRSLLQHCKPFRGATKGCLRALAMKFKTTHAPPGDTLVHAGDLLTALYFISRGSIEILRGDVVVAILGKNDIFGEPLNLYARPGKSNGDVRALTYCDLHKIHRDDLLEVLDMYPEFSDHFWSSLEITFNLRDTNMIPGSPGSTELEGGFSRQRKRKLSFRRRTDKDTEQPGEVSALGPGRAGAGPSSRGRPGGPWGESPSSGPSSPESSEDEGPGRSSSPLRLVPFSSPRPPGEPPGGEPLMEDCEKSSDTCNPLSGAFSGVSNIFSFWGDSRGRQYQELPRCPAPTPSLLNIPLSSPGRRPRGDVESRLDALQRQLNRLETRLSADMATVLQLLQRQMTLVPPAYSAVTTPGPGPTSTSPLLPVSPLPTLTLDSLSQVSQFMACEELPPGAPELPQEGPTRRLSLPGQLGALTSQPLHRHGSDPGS
Summary of the method: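 hERG: % inhibition measured at 10 µM.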

[5] = Stability in mouse liver microsomes assessed as parent compound remaining at 30 mins; assay type: ADME, Microsome; conditions: read-out: Stability
Summary of the method: (§2)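 Compound incubated with liver microsomes (mouse, rat, dog, human) for 30 min; stability expressed as % of parent concentration remaining.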

[6] = Stability in rat liver microsomes assessed as parent compound remaining at 30 mins; assay type: ADME, Microsome; conditions: read-out: Stability; summary of the method: as §2
[7] = Stability in dog liver microsomes assessed as parent compound remaining at 30 mins; assay type: ADME, Canis lupus familiaris, Microsome; conditions: read-out: Stability; summary of the method: as §2
[8] = Stability in human liver microsomes assessed as parent compound remaining at 30 mins; assay type: ADME, Microsome; conditions: read-out: Stability; summary of the method: as §2
[9] = target: T4, CYP1A2 (Homo sapiens, UniProt P05177); assay: Inhibition of CYP1A2 (unknown origin) assessed as enzyme remaining activity at 10 uM; assay type: ADME; conditions: read-out: INH
T4 sequence (P05177 whole entry): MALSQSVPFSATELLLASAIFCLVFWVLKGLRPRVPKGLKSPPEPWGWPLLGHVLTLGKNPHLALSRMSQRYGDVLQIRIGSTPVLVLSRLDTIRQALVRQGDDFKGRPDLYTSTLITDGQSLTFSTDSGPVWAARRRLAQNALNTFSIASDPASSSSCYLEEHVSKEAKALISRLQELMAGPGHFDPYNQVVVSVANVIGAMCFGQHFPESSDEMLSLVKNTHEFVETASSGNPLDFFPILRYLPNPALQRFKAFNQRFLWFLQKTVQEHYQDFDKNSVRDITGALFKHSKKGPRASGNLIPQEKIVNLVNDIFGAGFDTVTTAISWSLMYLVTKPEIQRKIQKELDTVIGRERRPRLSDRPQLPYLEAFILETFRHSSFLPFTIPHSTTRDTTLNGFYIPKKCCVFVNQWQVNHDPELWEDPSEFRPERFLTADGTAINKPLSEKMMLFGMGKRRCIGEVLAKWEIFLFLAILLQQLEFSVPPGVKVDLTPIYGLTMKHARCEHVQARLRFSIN
Summary of the method: (§3)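 CYP isoforms 1A2, 2C9, 2C19, 2D6, 3A4: % remaining enzyme activity in presence of 10 uM compound.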

[10] = target: CYP2C9 (Homo sapiens, UniProt P11712); assay: Inhibition of CYP2C9 (unknown origin) assessed as enzyme remaining activity at 10 uM; assay type: ADME; conditions: read-out: INH; summary of the method: as §3
Chain of CYP2C9 (P11712 whole entry): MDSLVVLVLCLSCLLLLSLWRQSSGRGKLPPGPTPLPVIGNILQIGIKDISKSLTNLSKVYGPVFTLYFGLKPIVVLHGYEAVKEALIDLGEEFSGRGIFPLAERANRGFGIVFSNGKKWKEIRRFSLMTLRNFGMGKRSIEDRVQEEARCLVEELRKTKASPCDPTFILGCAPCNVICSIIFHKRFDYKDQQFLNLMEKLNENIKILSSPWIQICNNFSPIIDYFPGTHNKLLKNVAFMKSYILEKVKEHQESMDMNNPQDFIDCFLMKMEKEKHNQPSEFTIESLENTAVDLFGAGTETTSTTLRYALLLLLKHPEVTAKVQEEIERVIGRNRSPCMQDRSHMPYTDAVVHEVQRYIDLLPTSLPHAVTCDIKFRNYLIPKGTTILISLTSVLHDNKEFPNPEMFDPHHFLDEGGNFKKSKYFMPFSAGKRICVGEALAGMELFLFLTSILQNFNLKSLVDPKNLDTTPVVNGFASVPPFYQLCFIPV

[11] = target: CYP2C19 (Homo sapiens, UniProt P33261); assay: Inhibition of CYP2C19 (unknown origin) assessed as percentage remaining activity at 10 uM; assay type: ADME; conditions: read-out: INH; summary of the method: as §3
Chain of CYP2C19 (P33261 whole entry): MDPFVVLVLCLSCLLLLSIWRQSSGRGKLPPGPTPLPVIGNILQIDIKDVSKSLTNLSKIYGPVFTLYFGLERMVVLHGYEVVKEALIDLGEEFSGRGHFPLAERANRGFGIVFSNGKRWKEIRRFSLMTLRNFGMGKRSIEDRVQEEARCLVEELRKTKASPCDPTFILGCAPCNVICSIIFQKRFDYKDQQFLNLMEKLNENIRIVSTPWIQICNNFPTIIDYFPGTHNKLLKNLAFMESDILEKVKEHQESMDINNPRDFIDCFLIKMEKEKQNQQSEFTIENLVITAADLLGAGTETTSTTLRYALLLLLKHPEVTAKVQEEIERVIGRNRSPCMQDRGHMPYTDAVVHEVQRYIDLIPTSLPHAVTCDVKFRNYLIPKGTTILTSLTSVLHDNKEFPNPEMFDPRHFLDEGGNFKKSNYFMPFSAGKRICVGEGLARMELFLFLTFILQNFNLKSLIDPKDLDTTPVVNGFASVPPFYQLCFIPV

[12] = target: CYP2D6 (Homo sapiens, UniProt P10635); assay: Inhibition of CYP2D6 (unknown origin) assessed as percentage remaining activity at 10 uM; assay type: ADME; conditions: read-out: INH; summary of the method: as §3
Chain of CYP2D6 (P10635 whole entry): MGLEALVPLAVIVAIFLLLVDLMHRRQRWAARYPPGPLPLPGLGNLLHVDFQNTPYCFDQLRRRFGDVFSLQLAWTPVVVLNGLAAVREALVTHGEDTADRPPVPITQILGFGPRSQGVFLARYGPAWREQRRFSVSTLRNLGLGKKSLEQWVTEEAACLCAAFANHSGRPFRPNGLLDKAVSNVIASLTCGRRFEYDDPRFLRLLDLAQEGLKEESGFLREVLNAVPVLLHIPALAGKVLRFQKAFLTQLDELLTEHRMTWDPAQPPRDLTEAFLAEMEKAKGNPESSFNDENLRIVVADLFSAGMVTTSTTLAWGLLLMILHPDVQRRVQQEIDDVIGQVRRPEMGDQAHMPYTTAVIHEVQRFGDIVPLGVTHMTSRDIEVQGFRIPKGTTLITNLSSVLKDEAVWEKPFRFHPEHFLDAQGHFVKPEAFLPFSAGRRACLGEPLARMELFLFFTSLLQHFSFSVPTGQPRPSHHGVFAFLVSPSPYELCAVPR

[13] = target: CYP3A4 (Homo sapiens, UniProt P08684); assay: Inhibition of CYP3A4 (unknown origin) assessed as percentage remaining activity at 10 uM; assay type: ADME; conditions: read-out: INH; summary of the method: as §3
Chain of CYP3A4 (P08684 whole entry): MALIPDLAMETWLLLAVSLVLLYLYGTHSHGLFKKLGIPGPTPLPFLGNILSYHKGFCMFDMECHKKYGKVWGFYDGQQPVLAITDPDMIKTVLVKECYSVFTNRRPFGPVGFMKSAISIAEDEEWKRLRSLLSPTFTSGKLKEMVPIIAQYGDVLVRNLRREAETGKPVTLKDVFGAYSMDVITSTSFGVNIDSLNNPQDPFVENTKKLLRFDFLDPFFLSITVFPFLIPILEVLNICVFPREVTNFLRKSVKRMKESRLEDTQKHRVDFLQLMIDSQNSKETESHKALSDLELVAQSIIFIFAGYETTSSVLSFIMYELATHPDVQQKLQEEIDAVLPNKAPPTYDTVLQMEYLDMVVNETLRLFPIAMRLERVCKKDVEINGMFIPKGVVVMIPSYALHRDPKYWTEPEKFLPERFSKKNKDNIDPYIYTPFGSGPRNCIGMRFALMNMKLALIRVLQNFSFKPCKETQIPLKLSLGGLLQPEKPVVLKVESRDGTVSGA

[14] = target: T1, Peroxisome proliferator-activated receptor gamma (Mus musculus); assay: Agonist activity at PPARgamma in mouse 3T3-L1 cells assessed as increase in CD36 RNA expression at 10 uM by qRT-PCR analysis; assay type: cell-based
[15] = target: T1, Peroxisome proliferator-activated receptor gamma (Mus musculus); assay: Agonist activity at PPARgamma in mouse 3T3-L1 cells assessed as increase in AP2 RNA expression at 10 uM by qRT-PCR analysis; assay type: cell-based
[16] = target: T1, Peroxisome proliferator-activated receptor gamma (Mus musculus); assay: Agonist activity at PPARgamma in mouse 3T3-L1 cells accessed as increase in insulin stimulated 2-deoxy-D-glucose uptake at 10 uM pre-incubated for 20 mins followed by 2-deoxy-D-glucose addition and measured after 20 to 40 mins by glucose uptake assay; assay type: cell-based
[17] = system: 3T3-L1; assay: Induction of preadipocyte differentiation in mouse 3T3L1 cells grown in insulin medium assessed as conversion to matured adipocytes measured after 6 days by oil red O staining based phase contrast microscopy; assay type: functional, cell-based
[18] = system: Mus musculus; assay: Antidiabetic activity in db/db mouse assessed as reduction in random blood glucose level at 75 mg/kg, po administered via gavage twice daily for 2 weeks and measured once a week; assay type: functional, organism-based
[19] = system: Mus musculus; assay: Antidiabetic activity in db/db mouse assessed as reduction in body weight gain at 75 mg/kg, po administered via gavage twice daily for 2 weeks and measured on day 14; assay type: functional, organism-based
[20] = system: Mus musculus; assay: Antidiabetic activity in db/db mouse assessed as reduction in blood glucose level at 75 mg/kg, po administered twice daily for 2 weeks and measured on day 14 by OGTT method; assay type: functional, organism-based
[21] = Toxicity in db/db mouse assessed as reduction in food intake at 75 mg/kg, po administered via gavage twice daily and measured on day 7; assay type: organism-based; conditions: in vivo
[22] = Half life in rat at 10 mg/kg, po; assay type: ADME, organism-based; conditions: in vivo
[23] = Half life in mouse at 10 mg/kg, po; assay type: ADME, organism-based; conditions: in vivo
[24] = Tmax in rat at 10 mg/kg, po; assay type: ADME, organism-based; conditions: in vivo
[25] = Tmax in mouse at 10 mg/kg, po; assay type: ADME, organism-based; conditions: in vivo
[26] = Cmax in rat at 10 mg/kg, po; assay type: ADME, organism-based; set-up: dose 10 mg/kg, route oral; conditions: in vivo
[27] = Cmax in mouse at 10 mg/kg, po; assay type: ADME, organism-based; set-up: dose 10 mg/kg, route oral; conditions: in vivo
[28] = AUClast in rat at 10 mg/kg, po; assay type: ADME, organism-based; set-up: dose 10 mg/kg, time 0 - last, route oral; conditions: in vivo
[29] = AUClast in mouse at 10 mg/kg, po; assay type: ADME, organism-based; set-up: dose 10 mg/kg, route oral, time 0 - last; conditions: in vivo

- %max [1]: 331%
- EC50 [2]: 280 nM
- %max [3]: 98%
- remaining at 0.5 h [5]: 11%
- remaining at 0.5 h [6]: 12%
- remaining at 0.5 h [7]: 11%
- remaining at 0.5 h [8]: 17%
- activity at 10 µM [9]: 88%
- activity at 10 µM [10]: 57%
- activity at 10 µM [11]: 84%
- activity at 10 µM [12]: 93%
- activity at 10 µM [13]: 64%
- Activity [14]: Active
- Activity [15]: Active
- Activity [16]: Active
- half-life [22]: 107 min
- half-life [23]: 70.8 min
- Tmax [24]: 18 min
- Tmax [25]: 19.8 min
- Cmax [26]: 1320 ng/mL
- Cmax [27]: 949 ng/mL
- AUC(0-t) [28]: 889 ng·h/mL
- AUC(0-t) [29]: 584 ng·h/mL
SMILES: CCCCc1nc(C)c(Cc2nc(C(C)(C)C)no2)c(=O)n1Cc1ccc(-c2ccccc2-c2noc(=O)[nH]2)cc1
- inhibition at 10 µM [4]: 8.3%
- Activity [17]: Dose-dependent effect
- Activity [18]: Active
- Activity [19]: inactive
- Activity [20]: Active
- Activity [21]: Toxic
